Screens as filed in PubChem.
PolyA inhibitor: polyadenylation inhibitors in yeast reporter cells, primary screen, luminescence, S. cerevisiae. 0.02% of 300,000 active. activity score, % at 12 µM. AID 1875, 2009. S. cerevisiae SKY197-pL101 polyadenylation reporter, beta-gal luminescence; efflux-impaired pdr1/pdr3 knockout yeast; score 100 = 6 SD above DMSO;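 active means lowest replicate activity score at least 50, where 100 means six control SD above control mean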;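 further: yeast exposed to compound for 9 h at 30 °C; higher score means more reporter readthrough which indicates perturbed polyadenylation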
proCasp7 act: procaspase-7 activators, primary screen, counter-screen for procaspase-3 activator project, biochemical, absorbance, HTS, human; Caspase-7 (Homo sapiens), P55210; recombinant procaspase-7, Ac-DEVD-pNA absorbance 405 nm; D23A/D198A/D206A triple mutant, cannot self-cleave; scale: DMSO 0, 5 µM enzyme 100; activation, % at 8.5 µM; 0.093% of 330,000 active; AID 463210, 2010;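 active means percent activation above the screen-wide mean plus 3 SD, cut at about 25% in these data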
Target sequence (P55210 whole entry D23A/D198A/D206A): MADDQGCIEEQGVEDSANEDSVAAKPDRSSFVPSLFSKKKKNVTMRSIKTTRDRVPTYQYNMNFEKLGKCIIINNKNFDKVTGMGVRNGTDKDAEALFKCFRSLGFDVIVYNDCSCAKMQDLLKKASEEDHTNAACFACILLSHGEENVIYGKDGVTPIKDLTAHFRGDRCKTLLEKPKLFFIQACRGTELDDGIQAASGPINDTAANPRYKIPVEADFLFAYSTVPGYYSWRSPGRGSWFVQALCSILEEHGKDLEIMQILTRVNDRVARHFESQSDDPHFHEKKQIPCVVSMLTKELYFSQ
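System: Uncleavable procaspase-7 mutant enzyme; Amount: 2 µM procaspase-7 mutant as dispensed; Schedule: 1 h compound preincubation, 2 h substrate cleavage, 25 °C; Measured by: 405 nm absorbance of p-nitroaniline; Evaluation: percent activation from buffer-corrected 0–120 min absorbance change; Control set: low DMSO alone, high DMSO plus 5 µM PC-7.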
procasp3 activ: activators of human procaspase-3 D3A mutant, primary screen, biochemical, absorbance, PC-3 D3A mutant, single concentration. 0.11% of 330,000 active. activation, % at 8.5 µM. recombinant procaspase-3 D3A, Ac-DEVD-pNA absorbance 405 nm. Caspase-3 (Homo sapiens), P42574. AID 463141, 2010;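 active means activation above the mean of all tested compounds plus 3 SD, cut at about 21% in these data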;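 further: 0% = DMSO alone and 100% = DMSO wells spiked with extra 5 µM PC-3 D3A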
Target sequence (P42574 whole entry D9A/D28A/D175A): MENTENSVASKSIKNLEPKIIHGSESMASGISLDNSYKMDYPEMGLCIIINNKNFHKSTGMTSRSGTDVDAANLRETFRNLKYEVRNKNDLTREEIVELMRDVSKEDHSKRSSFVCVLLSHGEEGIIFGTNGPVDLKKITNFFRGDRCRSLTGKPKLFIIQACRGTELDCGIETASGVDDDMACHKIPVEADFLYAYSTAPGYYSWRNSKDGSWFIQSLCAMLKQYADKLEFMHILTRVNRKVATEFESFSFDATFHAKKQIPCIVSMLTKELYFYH
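Evaluation: percent activation relative to control range; Material: Procaspase-3 D3A mutant, all three cleavage aspartates alanine; Compound: single dose, 8.5 µM nominal compound, 0.8% DMSO; Replication: one well per compound; Signal: absorbance at 405 nm, 0 and 120 min; Schedule: 1 h preincubation plus 2 h reaction at 25 °C.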
AHR activator: AHR activators, primary screen, cell-based, luminescence, luciferase reporter, human. Aryl hydrocarbon receptor (Homo sapiens), P35869. AHR-responsive luciferase reporter cells. activation, % at 5 µM. 2.5% of 320,000 active. AID 2796, 2010; in the data active means activation above about 47%;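 further: 0% = vehicle wells and 100% = reference agonist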
* hit, by the source's call. Compounds with a hit are over-represented: about 2.6% of the library has one in this group of screens.

For CCCCCC(=O)Nc1nc(C)c(-c2csc(Nc3ccc(Cl)cc3)n2)s1 the results were PolyA inhibitor -21, proCasp7 act 1, procasp3 activ -2 and AHR activator 65*.
Cc1cc(-c2nnc(SCC(=O)Nc3ccc(C)c(C)c3)n2N)n[nH]1 was read as PolyA inhibitor -16, proCasp7 act -5, procasp3 activ 9 and AHR activator 11.
`COc1ccc(S(=O)(=O)Nc2c(O)ccc3ccccc23)cc1OC` gave PolyA inhibitor -2, proCasp7 act -8, procasp3 activ -13 and AHR activator 61*.
For CCn1c(C)nc2cc(C(=O)N/N=C/c3cccc(O)c3O)ccc21 the results were PolyA inhibitor -13, proCasp7 act -10, procasp3 activ 2 and AHR activator -2.
Screening CCC(C(=O)OCC(=O)N1CCN(c2ccc(OC)cc2)CC1)c1ccccc1 (stereo not drawn) returned proCasp7 act 2, procasp3 activ 9 and AHR activator 0.
For Clc1ccc(-c2csc(N/N=C/c3ccc4c(c3)OCO4)n2)cc1 the results were PolyA inhibitor -2, proCasp7 act -8, procasp3 activ 13 and AHR activator 63*.
CNC(=O)/C(C#N)=C/c1c(N2CCN(c3ccc(OC)cc3)CC2)nc2c(C)cccn2c1=O was read as PolyA inhibitor 11, proCasp7 act -2, procasp3 activ -6 and AHR activator 55*.
COc1ccc(NS(=O)(=O)c2ccc(OC)c(OC)c2)cc1OC was read as PolyA inhibitor 11, proCasp7 act -9, procasp3 activ 7 and AHR activator 1.
`Cc1ccc2nc(C)/c(=N\O)c(C)nc2c1` gave PolyA inhibitor 5, proCasp7 act -1, procasp3 activ -12 and AHR activator 14.
Screening CCCCn1c(N)c(N(CC)C(=O)CN2C(=O)NC(C)(c3ccccc3)C2=O)c(=O)[nH]c1=O (stereo not drawn) returned PolyA inhibitor -6, proCasp7 act 2, procasp3 activ 3 and AHR activator -1.
For CCOc1ccccc1C(=O)NCC(=O)N(C)Cc1cccnc1 the results were PolyA inhibitor -14, proCasp7 act 3, procasp3 activ 1 and AHR activator 9.
`O=C(CSc1ccc2nnc(-c3ccccn3)n2n1)Nc1nccs1` gave PolyA inhibitor -4, proCasp7 act 2, procasp3 activ 4 and AHR activator 55*.
Cc1cc(C(=O)N/N=C/c2cc(Br)ccc2OC(=O)c2ccccc2Cl)n[nH]1 was read as PolyA inhibitor 1, proCasp7 act -16, procasp3 activ -21 and AHR activator 65*.
`N#CCC(=O)Nc1nc(-c2ccc3c(c2)OCCO3)cs1` gave PolyA inhibitor -7, proCasp7 act -25, procasp3 activ -25 and AHR activator 14.
COn1c(C)c(C(C)=O)c2c3no[n+]([O-])c3ccc21 was read as PolyA inhibitor 4, proCasp7 act -2, procasp3 activ 4 and AHR activator 1.
For CC1=NN(c2ccc(C(F)(F)F)cn2)C(=O)C1 the results were PolyA inhibitor 0, proCasp7 act 0, procasp3 activ -3 and AHR activator 51*.
Screening Cc1ccc(C(=O)Cc2nc3ccccc3[nH]2)cc1 returned PolyA inhibitor -12, proCasp7 act 13, procasp3 activ -5 and AHR activator 3.
`CC(C)NC(=O)COc1ccc(S(=O)(=O)N2CCOCC2)cc1` gave PolyA inhibitor -9, proCasp7 act -2, procasp3 activ 3 and AHR activator 0.
For Cc1oc2ccc(O)cc2c1C(=O)OC(C)C the results were PolyA inhibitor -9, proCasp7 act 5, procasp3 activ 4 and AHR activator -3.
`Cc1ccc(-c2cc(C(=O)N/N=C/c3c(C)nn(C)c3C)c3ccccc3n2)cc1C` gave PolyA inhibitor 2, proCasp7 act 8, procasp3 activ 1 and AHR activator 61*.
Cc1cccc(OCc2nnc(SCC(=O)N(c3ccccc3)C3CCS(=O)(=O)C3)o2)c1 (stereo not drawn) was read as proCasp7 act 10, procasp3 activ -1 and AHR activator 0.
For Cc1cccc(N=C2NC(=O)S/C2=C\c2ccco2)c1 the results were PolyA inhibitor -8, proCasp7 act -22, procasp3 activ -19 and AHR activator 68*.
Screening COc1ccc(/C=N/Nc2ncnc3sc(C)c(C)c23)cc1 returned PolyA inhibitor 12, proCasp7 act -23, procasp3 activ -28 and AHR activator 62*.
COc1cccc(Nc2ncnc3c2cnn3-c2cccc(C)c2)c1 was read as PolyA inhibitor -20, proCasp7 act 4, procasp3 activ 5 and AHR activator -7.
For Cc1ccc(-c2nc3ncccc3o2)cc1N the results were PolyA inhibitor 1, proCasp7 act 10, procasp3 activ -3 and AHR activator 67*.
For Fc1ccc(-c2csc(-c3cccnc3)n2)cc1F the results were PolyA inhibitor -18, proCasp7 act -3, procasp3 activ -2 and AHR activator 68*.
For CC(=O)Nc1cccc(/C(C)=N/Nc2nc3ccccc3s2)c1 the results were PolyA inhibitor 3, proCasp7 act 6, procasp3 activ 5 and AHR activator 61*.
COc1ccc(OC)c2c1sc(=NC(=O)C1CC1)n2C was read as PolyA inhibitor -16, proCasp7 act 2, procasp3 activ 1 and AHR activator 24.
C/C(=N\NC(=O)OC(C)(C)C)c1ccccc1Br was read as PolyA inhibitor -4, proCasp7 act 7, procasp3 activ -3 and AHR activator 12.
Cc1cccc(N/C=C/C(=C(C#N)C#N)N(C)C)c1 was read as PolyA inhibitor 11, proCasp7 act 11, procasp3 activ 7 and AHR activator 48*.
COc1ccccc1C(=O)Nc1ccc2c(c1)C(=O)NC2=O was read as PolyA inhibitor -4, proCasp7 act 12, procasp3 activ 4 and AHR activator 58*.
Screening CC(CC(=O)Nc1ccc(S(=O)(=O)Nc2ncccn2)cc1)c1ccccc1 (stereo not drawn) returned PolyA inhibitor -8, proCasp7 act 14, procasp3 activ -1 and AHR activator -3.
For O=C(Cn1cnc2c(NC(=O)OCc3ccccc3)ncnc21)NCc1ccccn1 the results were proCasp7 act 16, procasp3 activ 11 and AHR activator 1.
For Cc1noc(C)c1S(=O)(=O)N(C)C[C@H]1Oc2c(NC(=O)NC(C)C)cccc2C(=O)N([C@H](C)CO)C[C@@H]1C the results were proCasp7 act 11, procasp3 activ 10 and AHR activator -1.
